Test results as given in ChEMBL document CHEMBL4251654, “Structure-based design of human immuno- and constitutive proteasomes inhibitors” (Eur J Med Chem, 2018).
The source made the active and inactive calls. The calls are words filed in the database; no cut-off is given here.

Legend:
[1] = target: T1, Proteasome component C5 (Homo sapiens) (UniProt P20618); test: Inhibition of human 20S constitutive proteasome beta-1 at 50 uM using Z-LLE-betaNA as substrate incubated for 15 mins measured for 45 mins by fluorescence assay relative to control
T1 sequence (whole entry): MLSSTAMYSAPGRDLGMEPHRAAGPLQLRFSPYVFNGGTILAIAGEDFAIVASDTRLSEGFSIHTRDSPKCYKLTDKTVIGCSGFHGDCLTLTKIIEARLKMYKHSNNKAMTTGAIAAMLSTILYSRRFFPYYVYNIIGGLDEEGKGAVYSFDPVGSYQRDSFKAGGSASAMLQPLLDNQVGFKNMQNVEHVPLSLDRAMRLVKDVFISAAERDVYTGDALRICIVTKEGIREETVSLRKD
Outline: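 Human 20S constitutive proteasome, 0.3 nM, was preincubated 15 min with compound (0.001-50 μM) in pH 8 Tris-HCl 20 mM, 10% glycerol, 0.01% SDS, 2% DMSO. Z-LLE-βNA at 50 μM was added. βNA fluorescence (ex 340/em 404 nm) was monitored 45 min at 37 °C against an untreated control.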

[2] = target: T2, Proteasome subunit beta type-9 (Homo sapiens) (UniProt P28065); test: Inhibition of human 20S immunoproteasome beta-1 at 50 uM using Ac-PAL-AMC as substrate incubated for 15 mins measured for 45 mins by fluorescence assay relative to control
T2 sequence (whole entry): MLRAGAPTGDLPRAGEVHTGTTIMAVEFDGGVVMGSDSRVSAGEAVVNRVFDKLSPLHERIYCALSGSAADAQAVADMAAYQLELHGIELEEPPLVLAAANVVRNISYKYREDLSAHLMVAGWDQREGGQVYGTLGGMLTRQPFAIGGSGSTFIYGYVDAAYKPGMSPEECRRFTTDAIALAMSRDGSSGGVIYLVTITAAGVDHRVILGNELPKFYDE
Outline: (§1)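 Human 20S immunoproteasome (0.3 nM) was given 15 min with compound (0.001-50 μM) in pH 8 buffer of 20 mM Tris-HCl, 10% glycerol, 0.01% SDS, 2% DMSO. Ac-PAL-AMC at 50 μM was the substrate. Fluorescence (ex 360/em 460 nm) was followed 45 min at 37 °C relative to control.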

[3] = tested on: 20S immunoproteasome β5i (Homo sapiens); test: Inhibition of human 20S immunoproteasome beta-5
[4] = tested on: 20S proteasome β5 (Homo sapiens); test: Inhibition of human 20S constitutive proteasome beta-5
[5] = target: Proteasome Macropain subunit (Homo sapiens) (UniProt P49721); test: Inhibition of human 20S constitutive proteasome beta-2 at 50 uM using BocLRR-AMC as substrate incubated for 15 mins measured for 45 mins by fluorescence assay relative to control
Proteasome Macropain subunit (Homo sapiens), sequence (P49721 whole entry): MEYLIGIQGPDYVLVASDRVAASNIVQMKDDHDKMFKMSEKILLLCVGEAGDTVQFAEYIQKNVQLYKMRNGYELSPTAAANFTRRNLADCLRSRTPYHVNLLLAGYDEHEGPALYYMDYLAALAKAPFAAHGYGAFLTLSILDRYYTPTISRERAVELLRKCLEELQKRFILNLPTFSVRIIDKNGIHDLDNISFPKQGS
Outline: (§2)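 Purified human 20S proteasome (cCP or iCP), 0.3 nM, preincubated 15 min with compound (0.001-50 μM) in pH 8 buffer of 20 mM Tris-HCl, 10% glycerol, 0.005% Triton X-100, 2% DMSO. Then Boc-LRR-AMC at 50 μM was added. AMC fluorescence (ex 360/em 460 nm) was followed 45 min at 37 °C. Activity is relative to an untreated control.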

[6] = target: T3, Proteasome subunit beta type-10 (Homo sapiens) (UniProt P40306); test: Inhibition of human 20S immunoproteasome beta-2 at 50 uM using BocLRR-AMC as substrate incubated for 15 mins measured for 45 mins by fluorescence assay relative to control
T3 sequence (whole entry): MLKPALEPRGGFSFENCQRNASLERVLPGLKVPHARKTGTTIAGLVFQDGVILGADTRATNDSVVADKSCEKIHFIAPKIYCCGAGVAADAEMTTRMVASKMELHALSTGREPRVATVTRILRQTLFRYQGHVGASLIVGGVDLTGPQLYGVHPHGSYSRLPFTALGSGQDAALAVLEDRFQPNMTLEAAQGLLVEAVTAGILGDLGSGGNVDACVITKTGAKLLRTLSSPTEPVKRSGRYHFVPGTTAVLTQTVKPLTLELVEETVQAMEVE

[7] = target: T4, Proteasome subunit beta type-9 (Homo sapiens, UniProt P28065); test: Inhibition of human 20S immunoproteasome beta-1 using Ac-PAL-AMC as substrate incubated for 15 mins measured for 45 mins by fluorescence assay; outline: as §1
T4 sequence (P28065 whole entry): T2 sequence (whole entry)

[8] = target: T5, Proteasome subunit beta type-10 (Homo sapiens, UniProt P40306); test: Inhibition of human 20S immunoproteasome beta-2 using BocLRR-AMC as substrate incubated for 15 mins measured for 45 mins by fluorescence assay
T5 sequence (P40306 whole entry): T3 sequence (whole entry)

[9] = target: T6, Proteasome subunit beta type-8 (Homo sapiens) (UniProt P28062); test: Inhibition of human 20S immunoproteasome beta-5 at 50 uM using Suc-LLVY-AMC as substrate incubated for 15 mins measured for 45 mins by fluorescence assay relative to control
T6 sequence (whole entry): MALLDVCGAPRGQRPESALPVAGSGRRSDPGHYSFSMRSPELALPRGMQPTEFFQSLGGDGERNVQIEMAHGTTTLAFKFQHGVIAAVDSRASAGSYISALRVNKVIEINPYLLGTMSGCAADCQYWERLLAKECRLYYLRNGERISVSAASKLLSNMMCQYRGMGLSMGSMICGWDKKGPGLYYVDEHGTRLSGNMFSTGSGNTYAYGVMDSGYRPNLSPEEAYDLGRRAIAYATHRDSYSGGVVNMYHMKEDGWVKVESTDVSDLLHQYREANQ
Outline: (§3)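 Human 20S cCP or iCP (0.3 nM) was exposed to compound (0.001-50 μM) for 15 min in pH 8 buffer of 20 mM Tris-HCl, 10% glycerol, 0.01% SDS, 2% DMSO. Suc-LLVY-AMC at 20 μM followed. Fluorescence (ex 360/em 460 nm) was read 45 min at 37 °C versus untreated enzyme.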

[10] = target: T3, Proteasome subunit beta type-10 (Homo sapiens); test: Activation of human 20S immunoproteasome beta-2 at 50 uM using BocLRR-AMC as substrate incubated for 15 mins measured for 45 mins by fluorescence assay relative to control; outline: as §2
[11] = target: T7, Proteasome Macropain subunit MB1 (Homo sapiens, UniProt P28074); test: Inhibition of human 20S constitutive proteasome beta-5 using Suc-LLVY-AMC as substrate incubated for 15 mins measured for 45 mins by fluorescence assay; outline: as §3
T7 sequence (P28074 whole entry): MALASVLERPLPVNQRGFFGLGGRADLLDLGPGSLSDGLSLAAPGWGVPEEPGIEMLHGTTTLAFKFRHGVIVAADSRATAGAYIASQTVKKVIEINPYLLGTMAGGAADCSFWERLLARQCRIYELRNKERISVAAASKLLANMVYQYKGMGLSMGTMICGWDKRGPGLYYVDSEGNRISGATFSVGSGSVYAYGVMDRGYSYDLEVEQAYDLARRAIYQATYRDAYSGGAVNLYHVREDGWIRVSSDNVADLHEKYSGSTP

[12] = target: T8, Proteasome subunit beta type-8 (Homo sapiens, UniProt P28062); test: Inhibition of human 20S immunoproteasome beta-5 using Suc-LLVY-AMC as substrate incubated for 15 mins measured for 45 mins by fluorescence assay; outline: as §3
T8 sequence (P28062 whole entry): T6 sequence (whole entry)

[13] = target: T9, Proteasome Macropain subunit MB1 (Homo sapiens) (UniProt P28074); test: Inhibition of human 20S constitutive proteasome beta-5 at 50 uM using Suc-LLVY-AMC as substrate incubated for 15 mins measured for 45 mins by fluorescence assay relative to control; outline: as §3
T9 sequence (whole entry): T7 sequence (P28074 whole entry)

[14] = tested on: 20S immunoproteasome β5i (Homo sapiens); test: Inhibition of human 20S immunoproteasome beta-5 at 50 uM
[15] = tested on: 20S proteasome β5 (Homo sapiens); test: Inhibition of human 20S constitutive proteasome beta-5 at 50 uM
[16] = tested on: HCT-116; test: Cytotoxicity against human HCT116 cells assessed as reduction in cell viability after 48 hrs by Hoechst 33342 staining based HCS assay; assay type: functional; settings: Homo sapiens, HCT-116, 48 h; read-out: EC50
Outline: (§4)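 Cells were grown at 37 °C, 5% CO2 in medium with 10% FBS, 1% penicillin-streptomycin, 2 mM glutamine: DMEM for HuH7, MDA-MB-231 and fibroblasts, EMEM for Caco2, McCoy's for HCT116, RPMI for PC3 and NCI-H727. 4000 cells/well were seeded and dosed 24 h later at 0.1-25 μM final, from DMSO stocks. After 48 h they were fixed in ethanol/acetic acid and Hoechst-stained nuclei were counted by imaging. Survival is relative to DMSO. EC50 came from dose-response curves.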

[17] = tested on: PC-3; test: Cytotoxicity against human PC3 cells assessed as reduction in cell viability after 48 hrs by Hoechst 33342 staining based HCS assay; assay type: functional; settings: Homo sapiens, PC-3, 48 h; read-out: EC50; outline: as §4
[18] = tested on: Caco-2; test: Cytotoxicity against human Caco2 cells assessed as reduction in cell viability after 48 hrs by Hoechst 33342 staining based HCS assay; assay type: functional; settings: Homo sapiens, Caco-2, 48 h; read-out: EC50; outline: as §4
[19] = tested on: Fibroblast; test: Cytotoxicity against human fibroblasts assessed as reduction in cell viability after 48 hrs by Hoechst 33342 staining based HCS assay; outline: as §4
[20] = tested on: MDA-MB-231; test: Cytotoxicity against human MDA-MB-231 cells assessed as reduction in cell viability after 48 hrs by Hoechst 33342 staining based HCS assay; assay type: functional; settings: Homo sapiens, MDA-MB-231, 48 h; read-out: EC50; outline: as §4
[21] = tested on: Huh-7; test: Cytotoxicity against human HuH7 cells assessed as reduction in cell viability after 48 hrs by Hoechst 33342 staining based HCS assay; assay type: functional; settings: Homo sapiens, Huh-7, 48 h; read-out: EC50; outline: as §4
[22] = tested on: NCI-H727; test: Cytotoxicity against human NCI-H727 cells assessed as reduction in cell viability after 48 hrs by Hoechst 33342 staining based HCS assay; assay type: functional; settings: Homo sapiens, NCI-H727, 48 h; read-out: EC50; outline: as §4
[23] = tested on: MCF7; test: Cytotoxicity against human MCF7 cells assessed as reduction in cell viability after 48 hrs by Hoechst 33342 staining based HCS assay; assay type: functional; settings: Homo sapiens, MCF7, 48 h; read-out: EC50

inhibition [1] | inhibition [2] [%] | IC50 [3] [µM] | IC50 [4] [µM] | inhibition [5] | inhibition [6] [%] | IC50 [7] [µM] | IC50 [8] [µM] | inhibition [9] [%] | fold change (FC) [10] | IC50 [11] [µM] | IC50 [12] [µM] | inhibition [13] [%] | Compound | further results
inactive | 12 | 34 | 32 | 19% | 10 |  |  |  |  |  |  |  | C[C@H](NC(=O)[C@H](Cc1ccc(O)cc1)NC(=O)OC(C)(C)C)C(=O)N[C@@H](C[C@]1(O)C(=O)Nc2ccccc21)C(=O)NCc1ccccc1 | 
> 85% | > 85 | 13 | 10.7 | > 85% | > 85 | 21.5 | 27.2 |  |  |  |  |  | C[C@H](NC(=O)[C@@H](N)Cc1ccc(OCc2ccccc2)cc1)C(=O)N[C@@H](C[C@]1(O)C(=O)Nc2ccccc21)C(=O)NCc1ccccc1 | 
> 85% | > 85 |  |  | inactive |  | 13 |  | > 85 | 1.5 | 28.7 | 19.7 | > 85 | C[C@H](NC(=O)[C@H](Cc1ccc(OCc2ccccc2)cc1)NC(=O)OC(C)(C)C)C(=O)N[C@@H](C[C@]1(O)C(=O)Nc2ccccc21)C(=O)NCc1ccc(-c2ccccc2)cc1 | 
inactive | 10 |  |  | 13% | 19 |  |  |  |  |  |  |  | CNC(=O)[C@H](C[C@@]1(O)C(=O)Nc2ccccc21)NC(=O)[C@H](C)NC(=O)[C@H](Cc1ccc(OCc2ccccc2)cc1)NC(=O)OC(C)(C)C | inhibition [14]: 8%; inhibition [15]: inactive
15% | > 85 |  |  | inactive |  | 59 |  | > 85 | 1.3 | 22 | 25.1 | > 85 | CC(C)(C)OC(=O)NCCCC[C@H](NC(=O)[C@H](Cc1ccc(OCc2ccccc2)cc1)NC(=O)OC(C)(C)C)C(=O)N[C@@H](C[C@]1(O)C(=O)Nc2ccccc21)C(=O)NCc1ccccc1 | 
> 85% | > 85 |  |  | > 85% |  |  |  | > 85 |  |  |  | > 85 | COc1ccc(C[C@H](NC(=O)[C@H](C)NC(=O)CN2CCOCC2)C(=O)N[C@@H](Cc2ccccc2)C(=O)[C@@]2(C)CO2)cc1 | EC50 [16]: 0.11 µM; EC50 [17]: 0.33 µM; EC50 [18]: 1.3 µM; EC50 [19]: 0.16 µM; EC50 [20]: 0.27 µM; EC50 [21]: 0.39 µM; EC50 [22]: 0.3 µM; EC50 [23]: 0.26 µM
37% | > 85 |  |  | inactive |  |  |  | > 85 | 1.3 | 10 | 17.1 | > 85 | CC(C)c1ccc(CNC(=O)[C@H](C[C@]2(O)C(=O)Nc3ccccc32)NC(=O)[C@H](C)NC(=O)[C@H](Cc2ccc(OCc3ccccc3)cc2)NC(=O)OC(C)(C)C)cc1 | 
> 85% | > 85 | 7.3 | 7 | inactive | > 85 | 10.6 | 34 |  |  |  |  |  | C[C@H](NC(=O)[C@H](Cc1ccc(OCc2ccccc2)cc1)NC(=O)OC(C)(C)C)C(=O)N[C@@H](C[C@@]1(O)C(=O)Nc2ccccc21)C(=O)NCc1ccccc1 | 
20% | 13 |  |  | 36% | > 85 |  | 79 |  |  |  |  |  | CNC(=O)[C@H](C[C@]1(O)C(=O)Nc2ccccc21)NC(=O)[C@H](C)NC(=O)[C@H](Cc1ccc(OCc2ccccc2)cc1)NC(=O)OC(C)(C)C | inhibition [14]: 24%
